Assay outcomes from PubChem.
Only some compounds are listed: those with a hit (about 4.1% of all), similar ones and a draw of the others.
RGS4 pot = RGS4 potentiators or activators, primary screen, cell-based, HEK293 M3R inducible RGS4, calcium flux. 0.92% of 310,000 active. B-score at 10 µM. AID 463111, 2010. carbachol calcium flux Fluo4; hits give low values;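 active = B-score of the integrated calcium signal more than 4 SD below the library mean, with starting fluorescence not abnormally high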;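 also: negative B-score means reduced calcium response which marks RGS4 activation or potentiation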
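Assay system: HEK293 FlpIn-TREx cells, stable M3R, doxycycline-inducible RGS4 / Probe or stimulus: carbachol, ECmax concentration / Times: overnight RGS4 induction, 30 min dye load 37 °C, 20 min compound RT / Signal: kinetic calcium fluorescence imaging with Fluo4-AM dye, 2 µM / Measure: Agonist-evoked peak-minus-minimum fluorescence over baseline, integrated ratio, B score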
MrgX1 PAM = positive allosteric modulators of MrgX1, primary screen, HEK293 cells, Fluo-4 calcium flux; Mas-related G-protein coupled receptor member X1 (Homo sapiens), Q96LB2; FDSS; hits give high values; B-score at 10 µM; 0.63% of 310,000 active;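 active = plate-corrected calcium response at least 3 library SD above typical, normal starting fluorescence, not activating the receptor alone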;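 also: compound read alongside a low EC10 to EC30 dose of BAM8-22 agonist; peak minus trough fluorescence over baseline measured at the second addition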
Target sequence (Q96LB2 whole entry, looked up): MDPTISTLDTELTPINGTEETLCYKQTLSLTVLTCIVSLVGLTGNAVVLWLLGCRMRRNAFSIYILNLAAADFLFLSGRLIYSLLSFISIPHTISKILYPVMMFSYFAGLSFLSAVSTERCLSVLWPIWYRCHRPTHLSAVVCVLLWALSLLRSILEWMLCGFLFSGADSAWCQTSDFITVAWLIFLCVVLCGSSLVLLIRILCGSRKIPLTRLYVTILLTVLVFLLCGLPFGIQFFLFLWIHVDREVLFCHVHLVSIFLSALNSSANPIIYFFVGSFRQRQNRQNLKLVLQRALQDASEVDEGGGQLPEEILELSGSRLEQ
MrgX1 antagonist = antagonists of human MrgX1 receptor, primary screen, HEK293 cells, Fluo-4 calcium flux | Mas-related G-protein coupled receptor member X1 (Homo sapiens), Q96LB2 | BAM8-22 antagonism; hits give low values | B-score at 10 µM | 1.3% of 310,000 active | AID 588676, 2011;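 active = calcium-response B-score plate-corrected more than 3 library SD below zero, starting fluorescence within 5 deviations, no agonist response on first addition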;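 also: peak minus trough fluorescence over baseline after final BAM8-22 challenge near maximal dose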
MrgX1 ag = agonists of human MrgX1 receptor, primary screen, HEK293 cells, Fluo-4 calcium flux; Mas-related G-protein coupled receptor member X1 (Homo sapiens), Q96LB2; Fluo-4 calcium fluorescence, agonist mode; hits give high values; B-score at 10 µM; 0.44% of 310,000 active; AID 588627, 2011;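 active = calcium response B-score plate-corrected fluorescence ratio at least 3 library SD, with starting fluorescence B-score inside 5 SD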
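Assay system: MrgX1-expressing HEK293 cells / Amount: fifteen thousand cells per well / Doses: test compound in the initial addition of three / Timing: cells plated overnight, dye loaded 0.5 h 37 °C, 0.5 h room temperature / Technique: kinetic calcium dye fluorescence, Fluo-4 NW / Control set: positive and negative controls per plate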
Kir21 block = inhibitors of mouse Kir2.1 inward-rectifier potassium channel; B-score at 10 µM; 0.85% of 310,000 active; HEK293-Kir2.1, FluxOR thallium flux fluorescence; hits give low values; Inward rectifier potassium channel 2 (Mus musculus), P35561; AID 1672, 2009;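 active = fluorescence ratio B-score at or below minus 3 SD of library scores, with starting-brightness B-score within 2 SD, cut at about -4.2 in these data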;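 also: channel flux triggered by added potassium and thallium sulfate stimulus; B-score of peak minus minimum fluorescence over baseline after thallium stimulus; more negative B-score means stronger Kir2.1 block with less thallium influx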
RGS4 block = RGS4 inhibitors, primary screen, cell-based, HEK293 M3R inducible RGS4, calcium flux. Regulator of G-protein signaling 4 (Homo sapiens), P49798. Fluo-4 calcium flux; hits give high values; triggered by carbachol at its EC20. B-score at 10 µM. 0.45% of 310,000 active. AID 463165, 2010;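 active = B-score, a plate-corrected calcium signal, over three deviations above library mean, with baseline fluorescence within five deviations of library mean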;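 also: RGS4 expression induced by doxycycline in cells with stable M3 receptor; B-score is computed from the integrated fluorescence ratio over baseline after carbachol; higher B-score means a larger calcium signal and so more RGS4 inhibition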
Target sequence (P49798 whole entry, looked up): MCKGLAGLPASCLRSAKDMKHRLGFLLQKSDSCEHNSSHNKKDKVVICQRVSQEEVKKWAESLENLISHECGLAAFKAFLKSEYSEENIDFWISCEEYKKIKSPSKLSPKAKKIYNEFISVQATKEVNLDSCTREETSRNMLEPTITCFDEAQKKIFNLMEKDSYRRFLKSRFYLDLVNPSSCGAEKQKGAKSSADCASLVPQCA
RGS4 block valid = enhanced carbachol calcium response, M3R/RGS4 cells, RGS4 inhibitor project, cell-based, validation screen, HEK293 M3R/RGS4, calcium flux | 65% of 1,700 active | calcium response, % at 10 µM | AID 492999, 2010 | carbachol calcium Fluo-4 fluorescence; carbachol added at its EC20; 0 = buffer wells, 100 = carbachol control | shares compounds with RGS4 block;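 active = duplicate-averaged calcium response above the buffer-only control mean plus 5 SD of those controls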;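 also: integrated fluorescence ratio F max minus min over baseline F0; higher response in RGS4-induced cells means RGS4 inhibition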
M3R Ca ctr = carbachol calcium response in non-induced M3R cells, confirmation, counter-screen for RGS4 inhibitor project, cell-based, HEK293 M3R. AID 493000, 2010. 20% of 1,900 active. activity (percent), % at 10 µM. carbachol calcium Fluo-4; submaximal (EC20) carbachol stimulus; buffer wells 0%, carbachol control wells 100%. shares compounds with RGS4 block; call rule not given here;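 also: RGS4 induction absent so cells express M3R without RGS4; higher means more calcium signal and flags a non-specific hit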
RGS4 inh ctr2 = signal in non-induced cells without carbachol, RGS4 inhibitor counter-screen; shares compounds with RGS4 block; HEK293 M3R/RGS4 non-induced, Fluo-4 calcium, no carbachol; normalised: buffer wells 0%, carbachol wells 100%; calcium response (agonist-mode artifact), % at 10 µM; 22% of 1,900 active;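 active = duplicate-averaged calcium rise in uninduced cells above buffer wells' mean plus 5 SD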
Numbers without * were called inactive; i = inactive; . = not tested or not shown.

SMILES	RGS4 pot	MrgX1 PAM	MrgX1 antagonist	MrgX1 ag	Kir21 block	RGS4 block	RGS4 block valid	M3R Ca ctr	RGS4 inh ctr2
C/C(CC(=O)Nc1ccc(Cl)cc1Cl)=N\NC(=O)C(=O)N1CCCC1	i	i	i	i	2.2	i	.	.	.
CCOCCCNC(=O)/C(C#N)=C/c1ccc(Cl)c([N+](=O)[O-])c1	i	i	i	i	0.92	11*	34%*	i	i
OCC1OC(n2cnc3c(NC4CCCC4)ncnc32)C(O)C1O (stereo unspecified)	i	i	i	i	0.28	4.7*	41%*	i	312%*
CC(=O)N(CCC(Cc1ccccc1)c1ccc2c(c1)OCO2)Cc1ccccc1F (stereo unspecified)	i	i	i	i	-0.62	i	.	.	.
COC(=O)Nc1ccc(=O)n(Cc2c(Cl)cccc2Cl)c1	i	i	i	i	0.24	i	.	i	i
NC(=O)C1CCN(C(=O)CCc2nc3sc4c(c3c(=O)[nH]2)CCCC4)CC1	i	i	i	i	0.87	i	.	.	.
Cc1ccc(NC(=O)N2CCCC2C(=O)Nc2ccc3c(c2)OCCO3)cc1 (stereo unspecified)	i	i	i	i	0.38	i	.	.	.
Cc1cc(-c2cc(-c3ccc(Cl)cc3)nc(N)c2C#N)co1	i	i	i	i	-4.9*	9.8*	5.0%*	i	i
CCCOc1ccc(-c2nn(-c3ccccc3)cc2/C=C2\SC(=S)N(C3CCS(=O)(=O)C3)C2=O)cc1 (stereo unspecified)	i	i	i	i	-2.6	i	.	.	.
CCOc1ccc(CN2CCC(C(=O)N3CCN(c4ccccc4F)CC3)CC2)cc1OC	i	i	i	i	-0.72	i	.	.	.
O=C(NNC(=O)c1cc(Cl)ccc1O)c1cccs1	i	i	i	i	0.01	i	.	.	.
CC(Oc1ccc(Br)cc1)C(=O)N1CCN(c2ccccn2)CC1 (stereo unspecified)	i	i	i	i	-3.2	i	.	.	.
CN(C)C(=O)CSc1nnc(NC(=O)CCc2ccccc2)s1	i	i	i	i	-0.34	i	.	.	.
O=[N+]([O-])c1c(Nc2ccccn2)cc(Cl)c2nonc12	i	i	-4.7*	i	0.32	10*	54%*	i	8.0%*
CC(C)N1CCc2c(sc(NC(=S)NC(=O)c3ccccc3)c2C#N)C1	i	i	i	i	-3.5	i	.	.	.
CCCC(=O)N(C1CC(C)C(C#N)(C#N)C1(C#N)C#N)N(C)C (stereo unspecified)	i	i	i	i	-0.56	7.7*	30%*	i	22%*
COc1cccc(/C=C/c2[nH]c(=O)[nH]c(=O)c2[N+](=O)[O-])c1O	i	i	i	i	0.92	5.3*	17%*	i	i
O=C(CCNS(=O)(=O)c1cccc2nsnc12)NCc1ccc(F)cc1	i	i	i	i	-0.17	i	.	.	.
Cc1cccc2sc(NNC(=O)c3ccc(S(=O)(=O)N4CCCC(C)C4)cc3)nc12 (stereo unspecified)	i	i	i	i	0.37	i	i	i	i
O=C(Nc1ccc(F)cc1F)NC1CCCCCCC1	i	i	i	i	0.98	i	.	.	.
CC(=O)n1cc(C(C[N+](=O)[O-])SCCN)c2ccccc21 (stereo unspecified)	i	i	i	58*	-13*	4.7*	55%*	i	34%*
O=C(O)CN1C(=O)/C(=C\C(Br)=C\c2ccccc2)SC1=S	i	i	i	i	-2.3	12*	54%*	i	i
CC(C)CCN1C(Nc2ccccc2)=NC[C@@H]1CC(C)C	i	i	i	i	0.4	i	.	.	.
CC(=O)Nc1ccc(-c2nnc(SCC(=O)Nc3ccc4c(c3)oc3ccccc34)n2C)cc1	i	i	i	i	-0.38	i	.	i	16%*
CC(=O)Nc1ccc(S(=O)(=O)NCCNc2ccccc2[N+](=O)[O-])cc1	i	i	i	i	0.71	i	.	.	.
SMILES	RGS4 pot	MrgX1 PAM	MrgX1 antagonist	MrgX1 ag	Kir21 block	RGS4 block	RGS4 block valid	M3R Ca ctr	RGS4 inh ctr2
COc1ccc(C)cc1NS(=O)(=O)c1ccc(NC(=O)CN(c2cc([N+](=O)[O-])ccc2C)S(C)(=O)=O)cc1	i	i	i	i	0.07	i	.	i	i
COc1cc(C(C(=O)NC2CCCCC2)N(C(=O)Cc2c[nH]c3ccccc23)c2ccc(C)cc2)cc(OC)c1OC (stereo unspecified)	i	i	i	i	0.03	i	i	i	i
Cc1ccc(NCC(=O)N/N=C/c2cccc(Oc3ccccc3)c2)cc1	i	i	i	i	-1.3	13*	20%*	i	i
CCOC(=O)[C@@H]1[C@H]2COc3ccccc3[C@H]2N2C(=O)N(c3cccc(Cl)c3)C(=O)[C@@]12C	i	i	i	i	1.2	6.5*	36%*	32%*	i
CCOC(=O)[C@@H]1[C@H]2COc3ccccc3[C@@H]2N2C(=O)N(c3cccc(Cl)c3)C(=O)[C@]12C	i	i	i	i	-0.02	i	i	i	i
OC(CNCCc1ccc(C(F)(F)F)cc1)COc1ccc2ccccc2c1 (stereo unspecified)	i	i	i	i	-0.14	i	.	.	.
Cc1ccc2nc(-c3ccc(-c4cccc(Cl)c4)cc3)c(NCc3ccccc3)n2c1	i	i	i	i	-1	i	.	.	.
CCn1c2ccccc2c2cc(/C=N/NC(=O)c3cc(O)cc(O)c3)ccc21	i	i	i	i	1.1	9*	42%*	31%*	i
N#C/C(=C\c1cccs1)C(=O)c1ccccc1Cl	i	i	i	i	-7*	18*	56%*	i	8.5%*
CC(=O)/C(=C/c1ccccc1)C(=O)Nc1ccccc1C	i	i	i	i	-5.5*	28*	64%*	64%*	i
